Source: PubChem BioAssay
SKKanGAS inh – inhibitors of SKKanGAS S. pyogenes growth in kanamycin (SK-promoter or general growth effect); BacTiter-Glo, 6 h; 1.3% of 300,000 active; inhibition, % at 7.5 µM;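 active = mean replicate score, as percent of positive control median, at least 50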;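 also: strain carries kanamycin resistance gene driven by streptokinase promoter and grows in 40 µg/ml kanamycin; loss of luminescence reflects streptokinase promoter inhibition or plain growth inhibition; 0% = median of DMSO wells and 100% = positive control at its reference dose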
T cruzi repl – blocks replication of Trypanosoma cruzi. T. cruzi beta-gal in NIH3T3, luminescence, 90 h. inhibition, % (test concentration not listed). 1.4% of 300,000 active. AID 1885;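 active = mean inhibition across valid replicates above about 55%, limit read from the data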;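 also: signal also drops with host cell toxicity which is not excluded here; 0% = plate median of DMSO wells and 100% = zero luminescence signal; higher percent means less beta-gal luminescence so fewer parasites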
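System: mouse NIH/3T3 fibroblasts infected with β-gal-expressing T. cruzi Tulahuen C4 / Input: NIH/3T3 cells, 5,000 per well / Buffer or medium: Low-serum DMEM with 2% FBS / Probe or stimulus: 5000 reporter trypomastigotes per well / Schedule: ≥90 h infection period, 3 h prior cell attachment / Measured by: GalScreen luminescence, 60 min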
Mdm2-MdmX inh – human Mdm2/MdmX binding inhibition. O15151+Q00987. SaOS-2 split-luciferase Mdm2/MdmX complementation, luminescence. inhibition, % at 8 µM. 3% of 330,000 active;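 active = inhibition of at least 50% at 8 µM in the primary screen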
Target sequence (O15151 whole entry, looked up): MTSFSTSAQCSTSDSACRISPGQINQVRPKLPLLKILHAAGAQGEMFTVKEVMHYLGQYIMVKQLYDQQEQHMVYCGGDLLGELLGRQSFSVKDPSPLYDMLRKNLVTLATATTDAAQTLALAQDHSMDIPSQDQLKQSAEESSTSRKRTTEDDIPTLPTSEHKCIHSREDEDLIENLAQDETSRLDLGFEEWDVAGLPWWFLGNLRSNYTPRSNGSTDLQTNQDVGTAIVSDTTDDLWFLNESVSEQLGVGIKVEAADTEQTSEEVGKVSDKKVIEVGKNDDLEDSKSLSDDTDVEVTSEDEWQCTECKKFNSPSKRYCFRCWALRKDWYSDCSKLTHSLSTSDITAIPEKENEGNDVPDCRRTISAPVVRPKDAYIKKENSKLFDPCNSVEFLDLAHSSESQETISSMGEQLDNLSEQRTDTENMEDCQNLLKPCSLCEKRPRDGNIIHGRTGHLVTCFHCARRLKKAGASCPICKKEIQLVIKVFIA
Target sequence (Q00987 whole entry, looked up): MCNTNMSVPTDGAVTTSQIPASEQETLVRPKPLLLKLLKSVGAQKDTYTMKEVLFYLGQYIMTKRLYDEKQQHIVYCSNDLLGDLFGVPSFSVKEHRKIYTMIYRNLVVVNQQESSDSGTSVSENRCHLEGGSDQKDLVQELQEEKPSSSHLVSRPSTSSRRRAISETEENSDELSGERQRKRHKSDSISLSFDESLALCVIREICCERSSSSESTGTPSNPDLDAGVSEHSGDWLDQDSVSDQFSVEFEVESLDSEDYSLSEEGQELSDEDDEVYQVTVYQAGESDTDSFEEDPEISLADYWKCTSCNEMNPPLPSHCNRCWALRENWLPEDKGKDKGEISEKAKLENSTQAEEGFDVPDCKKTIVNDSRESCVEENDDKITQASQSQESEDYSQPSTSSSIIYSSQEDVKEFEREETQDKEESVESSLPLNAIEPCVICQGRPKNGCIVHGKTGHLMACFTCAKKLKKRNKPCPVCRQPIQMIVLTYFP
CSC inhib – blocks cancer stem cells; AID 2717; inhibition, % at 7.5 µM; 1.1% of 300,000 active; cancer stem cell-like cells viability, luminescence; in the data active = inhibition above about 75%; tested in HMLE shEcad cells
aSyn UTR inh – 5' untranslated region of α-synuclein, MLPCN primary screen | 0.82% of 300,000 active | inhibition, % (tested at 7.5 µM) | AID 1813 | alpha-synuclein 5'UTR reporter, inhibitor activity; in the data active = inhibition above about 60%;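 also: H4 neuroglioblastoma cells stably carrying SNCA 5'UTR luciferase fusion; 0% = DMSO wells and 100% = positive control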
Mdm2-MdmX conf – confirmation of human Mdm2/MdmX interaction inhibitors. inhibition, % at 8 µM. 55% of 10,000 active. AID 489028. shares compounds with Mdm2-MdmX inh. Mdm2-MdmX binding, luminescent assay; in the data active = inhibition above about 40%
Full FLuc ctr – counter-screen for Mdm2/MdmX inhibitors: full-length luciferase | shares compounds with Mdm2-MdmX inh | SaOS-2 full-length luciferase counterscreen, luminescence | inhibition, % at 8 µM | 77% of 6,200 active | AID 504607;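 active = mean inhibition at 8 µM reaching about 37%, which flags the compound as non-specific, limit read from the data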;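 also: p53-null SaOS-2 cells with luciferase driven by a doxycycline-inducible promoter; compound on cells about two nights before reading with doxycycline added after day one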
* hit, by the source's call. Rows were chosen to be rich in hits. Some 5.4% of all compounds tested hit in one or more screens of this group.

Results for C[C@H]1CC[C@H]2C(=O)N3[C@H](c4ccccc4Br)[C@@H](C)CC[C@H]3C(=O)N2[C@@H]1c1ccccc1Br ?
SKKanGAS inh: 11; T cruzi repl: 45; Mdm2-MdmX inh: 79*; CSC inhib: 54; aSyn UTR inh: -12; Mdm2-MdmX conf: 51*; Full FLuc ctr: 68*

What do the screens show for `COc1ccc(C(=O)Oc2cccc3cccnc23)cc1[N+](=O)[O-]`?
SKKanGAS inh: 15; T cruzi repl: -6; Mdm2-MdmX inh: -25; CSC inhib: 11; aSyn UTR inh: 6

How did Cc1nc(SCC(=O)Nc2nccs2)c(C#N)c(C)c1C do in these assays?
Mdm2-MdmX inh: 68*; Mdm2-MdmX conf: 51*; Full FLuc ctr: 110*

Results for S=c1[nH]nc(-c2ccccc2)n1/N=C/c1ccc(-c2ccccc2Cl)o1 ?
SKKanGAS inh: 5; T cruzi repl: 3; Mdm2-MdmX inh: 90*; CSC inhib: 102*; aSyn UTR inh: 37; Mdm2-MdmX conf: 90*; Full FLuc ctr: 54*

What do the screens show for `CC(C)(C)C1CCc2onc(C(=O)Nc3ccc4c(c3)OCO4)c2C1` (stereo unspecified)?
SKKanGAS inh: 0; T cruzi repl: 3; Mdm2-MdmX inh: 35; CSC inhib: 10; aSyn UTR inh: -9

What do the screens show for `O=C(Cc1ccc(Cl)cc1)Nc1ccc2oc(-c3ccncc3)nc2c1`?
SKKanGAS inh: -1; T cruzi repl: 44; Mdm2-MdmX inh: 55*; CSC inhib: 24; aSyn UTR inh: 4; Mdm2-MdmX conf: 21

How did O=C(c1cc(-c2cccnc2)nc2ccc(Br)cc12)N1CCN(c2ncccn2)CC1 do in these assays?
SKKanGAS inh: 2; T cruzi repl: 22; Mdm2-MdmX inh: 52*; CSC inhib: 4; aSyn UTR inh: 29; Mdm2-MdmX conf: 51*; Full FLuc ctr: 101*

Results for O=C(NCc1ccccc1F)c1ccc(S(=O)(=O)N2CCCCCC2)cc1 ?
Mdm2-MdmX inh: 9

Results for CCCCc1ccc(NC(=O)CSc2nc(=O)n(CCN(CC)CC)c3c2CCCC3)cc1 ?
SKKanGAS inh: -4; T cruzi repl: 43; Mdm2-MdmX inh: 87*; CSC inhib: 4; aSyn UTR inh: 0; Mdm2-MdmX conf: 54*; Full FLuc ctr: 62*

What do the screens show for `Cc1cc(C)c2sc(NNC(=O)c3ccc(S(=O)(=O)N4CCc5ccccc5C4)cc3)nc2c1`?
SKKanGAS inh: 65*; T cruzi repl: 59*; Mdm2-MdmX inh: 83*; CSC inhib: 103*; aSyn UTR inh: 77*; Mdm2-MdmX conf: 85*; Full FLuc ctr: 42*

What do the screens show for `COc1ccccc1C(=O)NC(CCSC)C(=O)NC1CCCCCC1` (stereo unspecified)?
SKKanGAS inh: -23; T cruzi repl: 4; Mdm2-MdmX inh: 18; CSC inhib: -5; aSyn UTR inh: -6

How did COc1ccc2c(c1)C(C)=CC(C)(C)N2S(=O)(=O)c1ccc(NC(C)=O)cc1 do in these assays?
SKKanGAS inh: -4; T cruzi repl: 46; Mdm2-MdmX inh: 63*; CSC inhib: 61; aSyn UTR inh: 71*; Mdm2-MdmX conf: 54*; Full FLuc ctr: 89*

Results for Cc1c(C(=O)Nc2cc(S(=O)(=O)N3CCOCC3)ccc2N2CCN(C)CC2)oc2ccccc12 ?
SKKanGAS inh: 5; T cruzi repl: 33; Mdm2-MdmX inh: 56*; CSC inhib: 8; aSyn UTR inh: 21; Mdm2-MdmX conf: 39; Full FLuc ctr: 65*

Results for CCCCN(C(=O)C1=NN(c2ccccc2)C(=O)CC1)c1c(N)n(CC(C)C)c(=O)[nH]c1=O ?
Mdm2-MdmX inh: -21; CSC inhib: -3

How did CCOC(=O)CNC(=O)C(CC(C)C)NC(=O)C1CCCCC1 (stereo unspecified) do in these assays?
SKKanGAS inh: -3; T cruzi repl: -8; Mdm2-MdmX inh: 26; CSC inhib: -16; aSyn UTR inh: -27

What do the screens show for `Cc1ccc2sc(N(CCN(C)C)C(=O)c3ccc(S(=O)(=O)N4CC(C)OC(C)C4)cc3)nc2c1C` (stereo unspecified)?
SKKanGAS inh: 1; T cruzi repl: 31; Mdm2-MdmX inh: -5; CSC inhib: 3; aSyn UTR inh: -17

Results for CN(C)CCN(C)Cc1ccccc1Sc1cccc2ccccc12 ?
SKKanGAS inh: -6; T cruzi repl: 47; Mdm2-MdmX inh: 64*; aSyn UTR inh: -9; Mdm2-MdmX conf: 43*; Full FLuc ctr: 69*

Results for CC1CCCCN1C(=O)c1cccc(NC2=C(Cl)C(=O)N(Cc3ccccc3)C2=O)c1 (stereo unspecified) ?
Mdm2-MdmX inh: 76*; CSC inhib: 4; Mdm2-MdmX conf: 28

What do the screens show for `Cc1cc(C)n(-c2nc(SCCN(C)C)c3c4c(sc3n2)CCCC4)n1`?
SKKanGAS inh: 36; T cruzi repl: 41; Mdm2-MdmX inh: 92*; CSC inhib: -6; aSyn UTR inh: -71; Mdm2-MdmX conf: 60*; Full FLuc ctr: 72*

Results for CC(=O)NNC(=O)c1[nH]c2ccc(Br)cc2c1-c1ccccc1 ?
SKKanGAS inh: -2; T cruzi repl: 2; Mdm2-MdmX inh: 23; CSC inhib: 28; aSyn UTR inh: 1

How did Nc1nonc1C(=O)NCCNCc1ccccc1OCc1ccccc1F do in these assays?
SKKanGAS inh: -8; T cruzi repl: 10; Mdm2-MdmX inh: 56*; aSyn UTR inh: -11; Mdm2-MdmX conf: 11

What do the screens show for `Cc1cc(/C=N/n2cnnc2)c(C)n1-c1ccc(OCc2ccc(Cl)cc2Cl)cc1`?
SKKanGAS inh: 122*; T cruzi repl: 44; Mdm2-MdmX inh: 74*; CSC inhib: 103*; aSyn UTR inh: 113*; Mdm2-MdmX conf: 31

Results for COc1ccc(C2CC(c3cccs3)=Nc3ccccc3S2)cc1 (stereo unspecified) ?
SKKanGAS inh: 5; T cruzi repl: 36; Mdm2-MdmX inh: 3; CSC inhib: -6; aSyn UTR inh: -163

How did C=C(C)C1Cc2c(C)nn(-c3ccccc3)c2C1 (stereo unspecified) do in these assays?
SKKanGAS inh: 1; T cruzi repl: -16; Mdm2-MdmX inh: 21; CSC inhib: 4; aSyn UTR inh: -4

What do the screens show for `CCOc1cc(CNCCO)cc(Br)c1OCc1ccccc1Cl`?
SKKanGAS inh: -1; T cruzi repl: 32; Mdm2-MdmX inh: 68*; CSC inhib: -18; aSyn UTR inh: -8; Mdm2-MdmX conf: 34
